Experimental data taken from ChEMBL document CHEMBL3244396, “Synthesis and antileukemic activity of 5-substituted 2,3-dihydro-6,7-bis(hydroxymethyl)-1H-pyrrolizine diesters” (J Med Chem, 1977).

Key:
L1210 [1] = assay: Antileukemic activity against mouse L1210 cells allografted in male CDF1 mouse assessed as change in body weight at 100 mg/kg, ip administered daily for 9 days as Klucel suspension starting 24 hrs after tumor inoculation; type: functional; conditions: route intraperitoneal
Method in brief: (§1)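 Ascitic fluid carrying L1210 cells was inoculated ip. Compound was given ip as a Klucel (hydroxypropylcellulose) suspension in nine daily doses, starting 24 h after inoculation. Body-weight difference (treated minus control) was recorded on day 5. Survival was scored as %T/C of mean survival time.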

Mus musculus [2] = assay: Toxicity in female BDF1 mouse allografted with mouse L1210 cells assessed as animal survival at 50 mg/kg, ip administered daily for 9 days as Klucel suspension starting 24 hrs after tumor inoculation measured on fifth day; type: organism-based; parameters: dose 50 mg/kg, route intraperitoneal; conditions: in vivo
Method in brief: (§2)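 L1210 leukemia passaged as ascitic fluid and inoculated ip. Test agent given ip as a Klucel (hydroxypropylcellulose) suspension, nine daily doses starting 24 h after tumor inoculation. Acute toxicity read as toxicity-day survivors per group (out of 6), recorded on day 5. Animal weight difference T − C was also recorded. Follows NCI screening protocols.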

Mus musculus [3] = assay: Toxicity in male CDF1 mouse allografted with mouse P388 cells assessed as animal survival at 50 mg/kg, ip administered daily for 9 days as Klucel suspension starting 24 hrs after tumor inoculation; type: organism-based; parameters: dose 50 mg/kg, route intraperitoneal; conditions: in vivo
Method in brief: (§3)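 P-388 leukemia ascitic fluid inoculated ip. Compound given ip as a suspension in Klucel (hydroxypropylcellulose), once daily for nine doses beginning 24 h post-inoculation. Acute toxicity assessed as toxicity-day survivors per group. Survival was followed up to 30 days, with 30-day survival counted as "cure". Follows NCI screening protocols.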

Mus musculus [4] = assay: Toxicity in male CDF1 mouse allografted with mouse P388 cells assessed as animal survival at 25 mg/kg, ip administered daily for 9 days as Klucel suspension starting 24 hrs after tumor inoculation; type: organism-based; parameters: dose 25 mg/kg, route intraperitoneal; conditions: in vivo; method in brief: as §3
P388 [5] = assay: Antitumor activity against mouse P388 cells allografted in male CDF1 mouse assessed as disease cures by measuring 30-days host survival at 50 mg/kg, ip administered daily for 9 days as Klucel suspension starting 24 hrs after tumor inoculation relative to control; type: functional; conditions: route intraperitoneal
Method in brief: (§4)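 P388 leukemia given as an ascitic fluid cell inoculum, ip, to mice of the strain and sex in each line. Nine daily ip doses were given in a Klucel (hydroxypropylcellulose) suspension, starting 24 h after inoculation. Read-out is median survival time as %T/C, with >125 taken as significant; a "cure" means 30-day survival.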

L1210 [6] = assay: Antileukemic activity against mouse L1210 cells allografted in female BDF1 mouse assessed as change in body weight at 12.5 mg/kg, ip administered daily for 9 days as Klucel suspension starting 24 hrs after tumor inoculation; type: functional; conditions: route intraperitoneal; method in brief: as §1
Mus musculus [7] = assay: Toxicity in male CDF1 mouse allografted with mouse L1210 cells assessed as animal survival at 200 mg/kg, ip administered daily for 9 days as Klucel suspension starting 24 hrs after tumor inoculation measured on fifth day; type: organism-based; parameters: dose 200 mg/kg, route intraperitoneal; conditions: in vivo; method in brief: as §2
Mus musculus [8] = assay: Toxicity in male CDF1 mouse allografted with mouse P388 cells assessed as animal survival at 12.5 mg/kg, ip administered daily for 9 days as Klucel suspension starting 24 hrs after tumor inoculation; type: organism-based; parameters: dose 12.5 mg/kg, route intraperitoneal; conditions: in vivo; method in brief: as §3
Mus musculus [9] = assay: Toxicity in female BDF1 mouse allografted with mouse L1210 cells assessed as animal survival at 25 mg/kg, ip administered daily for 9 days as Klucel suspension starting 24 hrs after tumor inoculation measured on fifth day; type: organism-based; parameters: dose 25 mg/kg, route intraperitoneal; conditions: in vivo; method in brief: as §2
L1210 [10] = assay: Antileukemic activity against mouse L1210 cells allografted in female BDF1 mouse assessed as host mean survival time at 50 mg/kg, ip administered daily for 9 days as Klucel suspension starting 24 hrs after tumor inoculation relative to control; type: functional; conditions: route intraperitoneal
Method in brief: (§5)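 L1210 leukemia given as an ascitic fluid cell inoculum, ip, to mice of the strain and sex in each line. Test material was given ip for nine daily doses starting 24 h after inoculation, in a Klucel (hydroxypropylcellulose) suspension. Read-out is mean survival time as %T/C versus controls, with >125 taken as significant.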

P388 [11] = assay: Antitumor activity against mouse P388 cells allografted in male CDF1 mouse assessed as change in body weight at 12.5 mg/kg, ip administered daily for 9 days as Klucel suspension starting 24 hrs after tumor inoculation; type: functional; conditions: route intraperitoneal
Method in brief: (§6)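 Ascitic fluid carrying P388 cells was inoculated ip. Compound was given ip in nine daily doses, starting 24 h after inoculation, in Klucel (hydroxypropylcellulose) suspension or in saline with Tween-80. Body-weight difference (treated minus control) was recorded on day 5. Survival was scored as %T/C of median survival time, and 30-day survival counted as cure.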

L1210 [12] = assay: Antileukemic activity against mouse L1210 cells allografted in male CDF1 mouse assessed as host mean survival time at 100 mg/kg, ip administered daily for 9 days as Klucel suspension starting 24 hrs after tumor inoculation relative to control; type: functional; conditions: route intraperitoneal; method in brief: as §5
L1210 [13] = assay: Antileukemic activity against mouse L1210 cells allografted in female BDF1 mouse assessed as change in body weight at 50 mg/kg, ip administered daily for 9 days as Klucel suspension starting 24 hrs after tumor inoculation; type: functional; conditions: route intraperitoneal; method in brief: as §1
L1210 [14] = assay: Antileukemic activity against mouse L1210 cells allografted in female BDF1 mouse assessed as host mean survival time at 25 mg/kg, ip administered daily for 9 days as Klucel suspension starting 24 hrs after tumor inoculation relative to control; type: functional; conditions: route intraperitoneal; method in brief: as §5
P388 [15] = assay: Antitumor activity against mouse P388 cells allografted in male CDF1 mouse assessed as disease cures by measuring 30-days host survival at 25 mg/kg, ip administered daily for 9 days as Klucel suspension starting 24 hrs after tumor inoculation relative to control; type: functional; conditions: route intraperitoneal; method in brief: as §4
P388 [16] = assay: Antitumor activity against mouse P388 cells allografted in male CDF1 mouse assessed as disease cures by measuring 30-days host survival at 12.5 mg/kg, ip administered daily for 9 days as Klucel suspension starting 24 hrs after tumor inoculation relative to control; type: functional; conditions: route intraperitoneal; method in brief: as §4
P388 [17] = assay: Antitumor activity against mouse P388 cells allografted in male CDF1 mouse assessed as change in body weight at 100 mg/kg, ip administered daily for 9 days as Klucel suspension starting 24 hrs after tumor inoculation; type: functional; conditions: route intraperitoneal; method in brief: as §6
L1210 [18] = assay: Antileukemic activity against mouse L1210 cells allografted in female BDF1 mouse assessed as host mean survival time at 12.5 mg/kg, ip administered daily for 9 days as Klucel suspension starting 24 hrs after tumor inoculation relative to control; type: functional; conditions: route intraperitoneal; method in brief: as §5
P388 [19] = assay: Antitumor activity against mouse P388 cells allografted in male CDF1 mouse assessed as change in body weight at 25 mg/kg, ip administered daily for 9 days as Klucel suspension starting 24 hrs after tumor inoculation; type: functional; conditions: route intraperitoneal; method in brief: as §6
P388 [20] = assay: Antitumor activity against mouse P388 cells allografted in male CDF1 mouse assessed as disease cures by measuring 30-days host survival at 100 mg/kg, ip administered daily for 9 days as Klucel suspension starting 24 hrs after tumor inoculation relative to control; type: functional; conditions: route intraperitoneal; method in brief: as §4
[21] = Cytotoxicity against human 9KB cells treated as ethanol solution; type: functional; conditions: read-out: ED50 (the source's name)
Method in brief: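 Compound applied as an ethanol solution; activity read out as ED50 under the general screening protocol.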

Mus musculus [22] = assay: Toxicity in male CDF1 mouse allografted with mouse L1210 cells assessed as animal survival at 100 mg/kg, ip administered daily for 9 days as Klucel suspension starting 24 hrs after tumor inoculation measured on fifth day; type: organism-based; parameters: dose 100 mg/kg, route intraperitoneal; conditions: in vivo; method in brief: as §2
L1210 [23] = assay: Antileukemic activity against mouse L1210 cells allografted in male CDF1 mouse assessed as change in body weight at 200 mg/kg, ip administered daily for 9 days as Klucel suspension starting 24 hrs after tumor inoculation; type: functional; conditions: route intraperitoneal; method in brief: as §1
L1210 [24] = assay: Antileukemic activity against mouse L1210 cells allografted in male CDF1 mouse assessed as host mean survival time at 200 mg/kg, ip administered daily for 9 days as Klucel suspension starting 24 hrs after tumor inoculation relative to control; type: functional; conditions: route intraperitoneal; method in brief: as §5
P388 [25] = assay: Antitumor activity against mouse P388 cells allografted in male CDF1 mouse assessed as change in body weight at 50 mg/kg, ip administered daily for 9 days as Klucel suspension starting 24 hrs after tumor inoculation; type: functional; conditions: route intraperitoneal; method in brief: as §6
Mus musculus [26] = assay: Toxicity in female BDF1 mouse allografted with mouse L1210 cells assessed as animal survival at 12.5 mg/kg, ip administered daily for 9 days as Klucel suspension starting 24 hrs after tumor inoculation measured on fifth day; type: organism-based; parameters: dose 12.5 mg/kg, route intraperitoneal; conditions: in vivo
Method in brief: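 Female BDF1 mice bearing ip ascitic L1210 inoculum got nine daily ip doses in a Klucel suspension, starting 24 h after tumor inoculation. Toxicity was scored as toxicity-day survivors out of the group, recorded on the fifth day. Animal weight difference (T − C) was also tabulated.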

L1210 [27] = assay: Antileukemic activity against mouse L1210 cells allografted in female BDF1 mouse assessed as change in body weight at 25 mg/kg, ip administered daily for 9 days as Klucel suspension starting 24 hrs after tumor inoculation; type: functional; conditions: route intraperitoneal; method in brief: as §1

CNC(=O)OCc1c(COC(=O)NC)c(-c2ccc(Cl)c(Cl)c2)n2c1CCC2
Activity (L1210 [1]): -4.3 g
Activity (Mus musculus [2]): Non-toxic
Activity (Mus musculus [3]): Non-toxic
Activity (Mus musculus [4]): Non-toxic
T/C (P388 [5]): 155%
Activity (L1210 [6]): -1.5 g
Activity (Mus musculus [7]): Non-toxic
Activity (Mus musculus [8]): Non-toxic
Activity (Mus musculus [9]): Non-toxic
T/C (L1210 [10]): 124%
Activity (P388 [11]): 1.6 g
T/C (L1210 [12]): 74%
Activity (L1210 [13]): -3 g
T/C (L1210 [14]): 109%
T/C (P388 [15]): 160%
T/C (P388 [16]): 153%
Activity (P388 [17]): -1.9 g
T/C (L1210 [18]): 106%
Activity (P388 [19]): -0.4 g
T/C (P388 [20]): 188%
EC50 [21]: > 2.7 µg/mL
Activity (Mus musculus [22]): Non-toxic
Activity (L1210 [23]): -4.8 g
T/C (L1210 [24]): 63%
Activity (P388 [25]): -2.5 g
Activity (Mus musculus [26]): Non-toxic
Activity (L1210 [27]): -1.3 g
